Drawing on the array DNA melting data of Ke et al. (doi:10.1101/2024.01.08.574731), this text covers folding enthalpy and Tm for 36 sequences.

The nature of series [1]: folding enthalpy; higher = less favourable; fluorescence melt of hairpins on a sequencing array, two-state fit. Particulars: sodium 0.088 M. An outline of the steps: (§1)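 Cy3 fluorescence of library hairpins on a sequenced MiSeq flow cell, with annealed Cy3 and quencher oligos, was imaged in 50 mM Na-HEPES pH 8.0, 25 mM NaCl in 2.5 °C steps up to 60 °C. Signals were normalised to pre-quench Cy3 and to control variants. Melting temperature and folding enthalpy came from bootstrapped two-state fits, inverse-variance combined over four replicates. Fitted temperatures were raised by 9.35 °C to match UV melts.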

A short description of series [2]: melting temperature; fluorescence melt of hairpins on a sequencing array, two-state fit, raised by 9.35 °C to match UV melts. Particulars: sodium 0.088 M. An outline of the steps: as §1

As to GCTCAGTCGAAAGACAGC (((..(((....)))))), the folding enthalpy in series [1] is -15.3 kcal/mol. Moreover, the Tm in series [2] worked out at 37.3 °C.
In the same order, the values of GCTCATCGAAAGATAAGC (((.(((....))).))) are -23.8 kcal/mol and 39.6 °C.
The matching figures for GCTCATGCGAAAGCAAGC (((..(((....)))))): -10.8 kcal/mol and 35 °C.
In the same order, the values of GCTCATGGAAACATAAGC (((.(((....))).))) are -18.2 kcal/mol and 32 °C.
Consider GCTCCAGGAAACTGGAAC (.(((((....))))).), for which the folding enthalpy in series [1] is -18.7 kcal/mol. Also, in series [2], the Tm was 38.3 °C.
For GCTCCCCGAAAGGGAAGC (((.(((....))).))), the folding enthalpy in series [1] was -34 kcal/mol. The Tm in series [2] was determined as 56.5 °C.
In the same order, the values of GCTCCCCGAAAGGGTAGC (((.(((....))).))) are -21.7 kcal/mol and 54 °C.
The matching figures for GCTCCCGAAAGGGCAGC ((((((....))).))): -30.2 kcal/mol and 55.2 °C.
For GCTCCCGAAAGGGGCAGC ((((((....)))..))), in series [1], the folding enthalpy was -12.5 kcal/mol. The Tm in series [2] is 49.8 °C.
Take GCTCCCGAAAGGGGGAGC ((((((....)))..))): the folding enthalpy in series [1] is -23.8 kcal/mol. For the same sequence, the Tm in series [2] worked out at 64.5 °C.
The matching figures for GCTCCCGAAAGGGTAGC ((((((....))).))): -32.2 kcal/mol and 54.4 °C.
The matching figures for GCTCCCGAAAGGGTCAGC ((((((....)))..))): -13.5 kcal/mol and 41 °C.
The matching figures for GCTCCCTCGAAAGAGAGC (((..(((....)))))): -19.5 kcal/mol and 35.6 °C.
GCTCCGCGAAAGCAGAGC ((((.((....)).)))): the folding enthalpy in series [1] is -31.6 kcal/mol. In series [2], the Tm stood at 64 °C.
Turning to GCTCCGCGAAAGCAGTGC ((.(.((....)).).)), the folding enthalpy in series [1] is -12.5 kcal/mol. In addition, in series [2], the Tm turned out to be 41.4 °C.
Turning to GCTCCGCGAAAGCCGAGC ((((.((....)).)))), in series [1], the folding enthalpy was -34.5 kcal/mol. The Tm in series [2] worked out at 58.4 °C.
With GCTCCGCGAAAGCGCCGC ((..(((....)))..)), in series [1], the folding enthalpy is -6.58 kcal/mol. Also, the Tm in series [2] was found to be 28.9 °C.
In the same order, the values of GCTCCGCGAAAGCGCGGC ((..(((....)))..)) are -11.9 kcal/mol and 44.8 °C.
The matching figures for GCTCCGCGAAAGCTAAGC (((..((....))..))): -9.02 kcal/mol and 30.7 °C.
The matching figures for GCTCCGGGAAACCGGAAC (.(((((....))))).): -12.4 kcal/mol and 43.2 °C.
On to GCTCCTCGAAAGAGTAGC (((.(((....))).))), for which the folding enthalpy in series [1] was -32.1 kcal/mol. Also, in series [2], the Tm was found to be 45.5 °C.
The matching figures for GCTCCTGGAAACAGGAAC (.(((((....))))).): -19.3 kcal/mol and 36.6 °C.
In the same order, the values of GCTCGAGGAAACCCGAGC (((((.(....).))))) are -30.9 kcal/mol and 54.3 °C.
The matching figures for GCTCGAGGAAACTCGAAC (.(((((....))))).): -18.1 kcal/mol and 40.9 °C.
In the case of GCTCGCCGAAAGGCCAGC (((.(((....))).))), the folding enthalpy in series [1] was -18.1 kcal/mol. For the same sequence, in series [2], the Tm was determined as 50.5 °C.
In the same order, the values of GCTCGCGAAAGCGCTAGC ((((((....)))..))) are -11.9 kcal/mol and 42.6 °C.
In the same order, the values of GCTCGGCGAAAGCAAAGC (((..((....))..))) are -16.4 kcal/mol and 37.8 °C.
For GCTCGGCGAAAGCAGTGC ((.(.((....)).).)), the folding enthalpy in series [1] was -11.7 kcal/mol. For the same sequence, the Tm in series [2] worked out at 60.6 °C.
Consider GCTCGGCGAAAGCCAAGC (((.(((....))).))), for which, in series [1], the folding enthalpy is -35.8 kcal/mol. Besides, the Tm in series [2] is 52.4 °C.
The matching figures for GCTCGGCGAAAGCCTAGC (((.(((....))).))): -40.8 kcal/mol and 52.8 °C.
On to GCTCGGCGAAAGCCTGGC ((..(((....)))..)), for which the folding enthalpy in series [1] is -12.7 kcal/mol. Besides, the Tm in series [2] is 53.8 °C.
In the same order, the values of GCTCGGGGAAACCCAAGC (((.(((....))).))) are -17.8 kcal/mol and 45.3 °C.
The matching figures for GCTCGGGGAAACCCGGGC ((.((((....)))).)): -34.6 kcal/mol and 59.2 °C.
In the same order, the values of GCTCGGGGAAACCTGGGC ((.(.((....)).).)) are -18.5 kcal/mol and 45.9 °C.
Turning to GCTCGTACGAAAGTAAGC (((..(((....)))))), the folding enthalpy in series [1] was -4.48 kcal/mol. In addition, in series [2], the Tm amounted to 39.3 °C.
The matching figures for GCTCGTCGAAAGACCAGC (((.(((....))).))): -15.2 kcal/mol and 45.1 °C.
